Results from ChEMBL document CHEMBL5247680, “Design, Synthesis, and Biological Activity of Thioguanine-Modified Pleuromutilin Derivatives” (ACS Med Chem Lett, 2023).
≈ marks a conversion by molar mass, not a printed value. Calls of active or inactive are those of the source. The calls are words filed in the database; no cut-off is given here.

Assays:
[1] = test system: Staphylococcus aureus; test: Antibacterial activity against Methicillin-resistant Staphylococcus aureus ATCC 33591 assessed as bacterial colony inhibition at 1 to 2 times MIC measured upto 24 hrs by time kill assay; type: functional, organism-based
In short: (§1)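 MRSA ATCC 33591 time-kill curves at 1×, 2× and 4× MIC, with a tiamulin positive control and an untreated growth control. Viable counts were taken as CFU·mL⁻¹ at time points through incubation, including 2, 8 and 12 h.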

[2] = test system: Staphylococcus aureus; test: Antibacterial activity against Methicillin-resistant Staphylococcus aureus ATCC 43300 assessed as bacterial growth inhibition incubated for 20 to 24 hrs by microbroth serial dilution assay; type: functional; settings: time 20-24 hrs
[3] = test system: Staphylococcus aureus; test: Antibacterial activity against Staphylococcus aureus ATCC 25923 assessed as bacterial growth inhibition incubated for 20 to 24 hrs by microbroth serial dilution assay; type: functional; settings: time 20-24 hrs
[4] = test system: Staphylococcus epidermidis; test: Antibacterial activity against Methicillin-resistant Staphylococcus epidermidis ATCC 51625 assessed as bacterial growth inhibition incubated for 20 to 24 hrs by microbroth serial dilution assay; type: functional; settings: time 20-24 hrs
[5] = test system: Staphylococcus aureus; test: Antibacterial activity against Methicillin-resistant Staphylococcus aureus ATCC 33591 assessed as bacterial growth inhibition incubated for 20 to 24 hrs by microbroth serial dilution assay; type: functional; settings: time 20-24 hrs
[6] = test system: Staphylococcus aureus; test: In vivo Antibacterial activity against Methicillin-resistant Staphylococcus aureus in ICR mouse thigh infection model assessed as reduction in bacterial load at 40 mg/kg, IP by […]; type: functional
[7] = test system: Staphylococcus epidermidis; test: Selectivity ratio of MBC for antibacterial activity against Methicillin-sensitive Staphylococcus epidermidis […] to MIC for antibacterial activity against Methicillin-sensitive Staphylococcus epidermidis […]; type: functional
[8] = test system: Staphylococcus aureus; test: Selectivity ratio of MBC for antibacterial activity against Methicillin-sensitive Staphylococcus aureus ATCC 29213 to MIC for antibacterial activity against Methicillin-sensitive Staphylococcus aureus ATCC 29213
[9] = test system: Staphylococcus aureus; test: Selectivity ratio of MBC for antibacterial activity against Staphylococcus aureus to MIC for antibacterial activity against Staphylococcus aureus; type: functional
[10] = test system: Staphylococcus epidermidis; test: Antibacterial activity against Methicillin-sensitive Staphylococcus epidermidis ATCC 12228 assessed as bacterial growth inhibition incubated for 20 to 24 hrs by microbroth serial dilution assay; type: functional; settings: time 20-24 hrs
[11] = test system: Staphylococcus aureus; test: Antibacterial activity against Methicillin-sensitive Staphylococcus aureus ATCC 29213 assessed as bacterial growth inhibition incubated for 20 to 24 hrs by microbroth serial dilution assay
[12] = test system: Staphylococcus aureus; test: Antibacterial activity against Methicillin-resistant Staphylococcus aureus ATCC 33591 assessed as bacterial bactericidal effect at 1 to 2 times MIC measured upto 24 hrs by time kill assay; type: functional, organism-based; in short: as §1
[13] = test system: Staphylococcus aureus; test: Antibacterial activity against Methicillin-resistant Staphylococcus aureus ATCC 33591 assessed as bacterial growth inhibition at 1 to 2 times MIC measured upto 24 hrs by time kill assay; type: functional, organism-based; in short: as §1
[14] = test system: Staphylococcus aureus; test: Selectivity ratio of MBC for antibacterial activity against Methicillin-resistant Staphylococcus aureus ATCC 43300 to MIC for antibacterial activity against Methicillin-resistant Staphylococcus aureus ATCC 43300; type: functional
[15] = test system: Staphylococcus aureus; test: Selectivity ratio of MBC for antibacterial activity against Methicillin-resistant Staphylococcus aureus ATCC 33591 to MIC for antibacterial activity against Methicillin-resistant Staphylococcus aureus ATCC 33591; type: functional
[16] = test system: Staphylococcus epidermidis; test: Selectivity ratio of MBC for antibacterial activity against Methicillin-resistant Staphylococcus epidermidis ATCC 51625 to MIC for antibacterial activity against Methicillin-resistant Staphylococcus epidermidis ATCC 51625; type: functional

Compound: C=C[C@]1(C)C[C@@H](OC(=O)CSCCN(CC)CC)[C@]2(C)[C@H](C)CC[C@]3(CCC(=O)[C@H]32)[C@@H](C)[C@@H]1O [TIAMULIN]
- Activity [1]: Active
- MIC [2]: 2 µg/mL (≈ 4.05 µM)
- MIC [3]: 2 µg/mL (≈ 4.05 µM)
- MIC [4]: 1 µg/mL (≈ 2.03 µM)
- MIC [5]: 1 µg/mL (≈ 2.03 µM)
- Activity [6]: 1 10^7CFU/g
- Ratio [7]: >4
- Ratio [8]: >4
- Ratio [9]: 4
- MIC [10]: 0.5 µg/mL (≈ 1.01 µM)
- MIC [11]: 1 µg/mL (≈ 2.03 µM)
- Activity [12]: inactive
- Activity [13]: Active

Compound: C=C[C@]1(C)C[C@@H](OC(=O)CSc2nc(N)nc3c2ncn3C(=O)OCC)[C@@]2(C)C3C(=O)CC[C@@]3(CC[C@H]2C)[C@@H](C)[C@@H]1O (some centres undefined)
- MIC [2]: 0.125 µg/mL (≈ 0.208 µM)
- MIC [3]: 0.25 µg/mL (≈ 0.417 µM)
- Ratio [14]: >4
- MIC [4]: 0.25 µg/mL (≈ 0.417 µM)
- MIC [5]: 0.25 µg/mL (≈ 0.417 µM)
- Ratio [7]: >4
- Ratio [8]: >4
- Ratio [9]: 4
- MIC [10]: < 0.0078 µg/mL
- MIC [11]: 0.125 µg/mL (≈ 0.208 µM)

Compound: C=C[C@]1(C)C[C@@H](OC(=O)CSc2nc(N)nc3c2ncn3C(=O)NCc2cccc(OC)c2)[C@@]2(C)C3C(=O)CC[C@@]3(CC[C@H]2C)[C@@H](C)[C@@H]1O (some centres undefined)
- Ratio [15]: 4
- MIC [2]: 0.125 µg/mL (≈ 0.181 µM)
- Ratio [16]: 2
- MIC [3]: 0.125 µg/mL (≈ 0.181 µM)
- MIC [4]: 0.0625 µg/mL (≈ 0.0905 µM)
- MIC [5]: 0.125 µg/mL (≈ 0.181 µM)
- Ratio [7]: >4
- Ratio [8]: 4
- Ratio [9]: >4
- MIC [10]: 0.0156 µg/mL (≈ 0.0226 µM)
- MIC [11]: 0.0625 µg/mL (≈ 0.0905 µM)

Compound: C=C[C@]1(C)C[C@@H](OC(=O)CSc2nc(NC(=O)CN3CCCC3)nc3[nH]cnc23)[C@@]2(C)C3C(=O)CC[C@@]3(CC[C@H]2C)[C@@H](C)[C@@H]1O (some centres undefined)
- Ratio [15]: 4
- MIC [2]: 1 µg/mL (≈ 1.57 µM)
- Ratio [16]: 4
- MIC [3]: 2 µg/mL (≈ 3.13 µM)
- MIC [4]: 1 µg/mL (≈ 1.57 µM)
- MIC [5]: 2 µg/mL (≈ 3.13 µM)
- Ratio [7]: >4
- Ratio [8]: 4
- Ratio [9]: >4
- MIC [10]: 2 µg/mL (≈ 3.13 µM)
- MIC [11]: 2 µg/mL (≈ 3.13 µM)

Compound: C=C[C@]1(C)C[C@@H](OC(=O)CSc2nc(N)nc3[nH]cnc23)[C@@]2(C)C3C(=O)CC[C@@]3(CC[C@H]2C)[C@@H](C)[C@@H]1O (some centres undefined)
- Ratio [15]: 4
- MIC [2]: 0.125 µg/mL (≈ 0.237 µM)
- Ratio [16]: 2
- MIC [3]: 0.25 µg/mL (≈ 0.474 µM)
- MIC [4]: 0.125 µg/mL (≈ 0.237 µM)
- MIC [5]: 0.125 µg/mL (≈ 0.237 µM)
- Ratio [7]: >4
- Ratio [9]: >4
- MIC [10]: 0.125 µg/mL (≈ 0.237 µM)
- MIC [11]: 0.125 µg/mL (≈ 0.237 µM)

Compound: C=C[C@]1(C)C[C@@H](OC(=O)CSc2nc(NC(=O)CN3CCOCC3)nc3[nH]cnc23)[C@@]2(C)C3C(=O)CC[C@@]3(CC[C@H]2C)[C@@H](C)[C@@H]1O (some centres undefined)
- Ratio [15]: >4
- MIC [2]: 1 µg/mL (≈ 1.53 µM)
- MIC [3]: 0.5 µg/mL (≈ 0.764 µM)
- Ratio [14]: >4
- MIC [4]: 0.125 µg/mL (≈ 0.191 µM)
- MIC [5]: 1 µg/mL (≈ 1.53 µM)
- Ratio [7]: >4
- Ratio [8]: >4
- MIC [10]: 0.0156 µg/mL (≈ 0.0238 µM)
- MIC [11]: 1 µg/mL (≈ 1.53 µM)

Compound: C=C[C@]1(C)C[C@@H](OC(=O)CSc2nc(N)nc3c2ncn3C(=O)Nc2ccc(F)cc2)[C@@]2(C)C3C(=O)CC[C@@]3(CC[C@H]2C)[C@@H](C)[C@@H]1O (some centres undefined)
- MIC [2]: 0.125 µg/mL (≈ 0.188 µM)
- Ratio [16]: 4
- MIC [3]: 0.125 µg/mL (≈ 0.188 µM)
- MIC [4]: 0.125 µg/mL (≈ 0.188 µM)
- MIC [5]: 0.125 µg/mL (≈ 0.188 µM)
- Ratio [7]: >4
- Ratio [8]: 2
- Ratio [9]: >4
- MIC [10]: 0.0156 µg/mL (≈ 0.0235 µM)
- MIC [11]: 0.25 µg/mL (≈ 0.376 µM)

Compound: C=C[C@]1(C)C[C@@H](OC(=O)CSC(C)(C)CNC(=O)[C@H](N)C(C)C)[C@]2(C)[C@H](C)CC[C@]3(CCC(=O)[C@H]32)[C@@H](C)[C@@H]1O [VALNEMULIN]
- MIC [2]: 0.125 µg/mL (≈ 0.221 µM)
- MIC [3]: 0.25 µg/mL (≈ 0.443 µM)
- Ratio [14]: 4
- MIC [4]: 0.125 µg/mL (≈ 0.221 µM)
- MIC [5]: 0.25 µg/mL (≈ 0.443 µM)
- Ratio [7]: >4
- Ratio [8]: >4
- Ratio [9]: 1
- MIC [10]: 2 µg/mL (≈ 3.54 µM)
- MIC [11]: 0.125 µg/mL (≈ 0.221 µM)

Compound: C=C[C@]1(C)C[C@@H](OC(=O)CSc2nc(N)nc3c2ncn3C(=O)c2ccc(OC)cc2)[C@@]2(C)C3C(=O)CC[C@@]3(CC[C@H]2C)[C@@H](C)[C@@H]1O (some centres undefined)
- MIC [2]: 0.125 µg/mL (≈ 0.189 µM)
- Ratio [16]: 4
- MIC [3]: 0.25 µg/mL (≈ 0.378 µM)
- MIC [4]: 0.25 µg/mL (≈ 0.378 µM)
- MIC [5]: 0.5 µg/mL (≈ 0.755 µM)
- Ratio [7]: >4
- Ratio [9]: >4
- MIC [10]: < 0.0078 µg/mL
- MIC [11]: 0.5 µg/mL (≈ 0.755 µM)
